In this assay the test system is CHO-CHOP cells viability, ATPLite luminescence, 24 h. The assay can be described thus: cytotoxicity in CHO-CHOP reporter cells, SAR follow-up, cytotoxicity control for UPR apoptotic arm activator project, cell-based, 24 h exposure, ATPLite luminescence (AID 588556). The method, boiled down: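 Assay system: CHO-CHOP cells | Amount: 500 cells/well | Doses: Dose-response series, final DMSO at most 1% | Controls: Tunicamycin 10 µg/mL final as positive control, DMSO alone as negative | Incubation: 16-18 h cell pre-culture, 24 h compound treatment, 37 °C | Signal: ATPLite 1-Step luminescence | Medium: Serum-supplemented F12 medium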

Activity calls are given as the source filed them.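 Rule for the calls: active = IC50 at or below 20 µM in the 24 hour cytotoxicity test; inactive = the rest.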 Where only a bound is given, the exact number is not on record here.

With `O=C(Nc1ccc(S(=O)(=O)N2CCOCC2)cc1)c1ccc([N+](=O)[O-])s1`, the IC50 is > 80000 nM (inactive).

As for `O=C(Nc1ccc(S(=O)(=O)N2CCC(O)CC2)cc1)c1ccc([N+](=O)[O-])o1`, the IC50 is 45900 nM (inactive).

For the molecule `O=C(Nc1ccc(S(=O)(=O)N2CCOCC2)cc1)c1ccc([N+](=O)[O-])o1`, the IC50 is 53500 nM (inactive).

Consider `O=C(Nc1ccc(S(=O)(=O)N2CCNCC2)cc1)c1ccc([N+](=O)[O-])o1`, for which the IC50 is > 80000 nM (inactive).

For `CC(C)(C)C1CCN(S(=O)(=O)c2ccc(NC(=O)c3ccc([N+](=O)[O-])o3)cc2)CC1`, the IC50 is 2420 nM.

For `O=C(Nc1ccc(S(=O)(=O)c2ccccc2)cc1)c1ccc([N+](=O)[O-])o1`, the IC50 is 40400 nM (inactive).

For `O=C(Nc1nc2cccc(F)c2s1)c1ccccn1`, the IC50 is 2350 nM.

For `CC1CCN(S(=O)(=O)c2ccc(NC(=O)c3ccc([N+](=O)[O-])o3)cc2)CC1`, the IC50 was > 80000 nM (inactive).

For the molecule `O=C(Nc1nc2ccc(C(F)(F)F)cc2s1)c1ccccn1`, the IC50 was 1220 nM.

`O=C(Nc1nc2c(F)cccc2s1)c1ccccn1`: the IC50 is 1580 nM.

For `O=C(Nc1nc2ccc(F)c(F)c2s1)c1ccccn1`, the IC50 was 1420 nM.

Consider `O=C(Nc1nc2cc(F)cc(F)c2s1)c1ccccn1`, for which the IC50 was 1830 nM.

As for `O=C(Nc1ccc(S(=O)(=O)N2CCCC2)cc1)c1ccc([N+](=O)[O-])o1`, the IC50 is 25000 nM (inactive).

On to `O=C(Nc1nc2ccc(Cl)cc2s1)c1ccccn1`, for which the IC50 is 1230 nM.

As to `Cc1cc(C)c2nc(NC(=O)c3ccccn3)sc2c1`, the IC50 was 5310 nM.

With `O=C(Nc1nc2c(F)ccc(F)c2s1)c1ccccn1`, the IC50 was 1670 nM.

Regarding `O=C(Nc1ccc(S(=O)(=O)N2CCC(Cl)CC2)cc1)c1ccc([N+](=O)[O-])o1`, the IC50 is 66800 nM (inactive).

On to `O=C(Nc1nc2c(F)cc(F)cc2s1)c1ccccn1`, for which the IC50 was 1400 nM.

On to `O=C(Nc1nc2c(F)c(F)ccc2s1)c1ccccn1`, for which the IC50 is 1680 nM.

For `O=C(Nc1ccc(S(=O)(=O)N2CCC(F)CC2)cc1)c1ccc([N+](=O)[O-])o1`, the IC50 was 32600 nM (inactive).

For the molecule `O=C(Nc1nc2ccc(F)cc2s1)c1ccccn1`, the IC50 was 1930 nM.

With `CC1CN(S(=O)(=O)c2ccc(NC(=O)c3ccc([N+](=O)[O-])o3)cc2)CC(C)O1` (stereo not given), the IC50 is 51400 nM (inactive).

Turning to `O=C(Nc1nc2cc(F)ccc2s1)c1ccccn1`, the IC50 was 1570 nM.

Turning to `O=C(Nc1ccc(S(=O)(=O)C2CCOCC2)cc1)c1ccc([N+](=O)[O-])o1`, the IC50 was 66300 nM (inactive).

Turning to `O=C(Nc1ccc(S(=O)(=O)N2CCC3(CCCCC3)CC2)cc1)c1ccc([N+](=O)[O-])o1`, the IC50 is 1160 nM.

Regarding `O=C(Nc1ccc(S(=O)(=O)N2CCCCC2)cc1)c1ccc([N+](=O)[O-])o1`, the IC50 was > 80000 nM (inactive).

On to `O=C(Nc1nc2cc(F)c(F)cc2s1)c1ccccn1`, for which the IC50 was 2660 nM.

In the case of `O=C(Nc1nc2c(Cl)cc(Cl)cc2s1)c1ccccn1`, the IC50 is 13300 nM.

`O=C(Nc1ccc(S(=O)(=O)C2CCCCC2)cc1)c1ccc([N+](=O)[O-])o1`: the IC50 is 26700 nM (inactive).

As to `CC1(C)CCN(S(=O)(=O)c2ccc(NC(=O)c3ccc([N+](=O)[O-])o3)cc2)CC1`, the IC50 was 12600 nM.

For the origin of these results see PubChem BioAssay AID588556 (Sanford-Burnham Center for Chemical Genomics, 2011).
